# Experiments:
# [1] = target: T1, Estrogen receptor (Homo sapiens) (UniProt P03372); test: Activation of the estrogen receptors of MCF-7-2a cells at 10e-6 M.
# T1 sequence (whole entry): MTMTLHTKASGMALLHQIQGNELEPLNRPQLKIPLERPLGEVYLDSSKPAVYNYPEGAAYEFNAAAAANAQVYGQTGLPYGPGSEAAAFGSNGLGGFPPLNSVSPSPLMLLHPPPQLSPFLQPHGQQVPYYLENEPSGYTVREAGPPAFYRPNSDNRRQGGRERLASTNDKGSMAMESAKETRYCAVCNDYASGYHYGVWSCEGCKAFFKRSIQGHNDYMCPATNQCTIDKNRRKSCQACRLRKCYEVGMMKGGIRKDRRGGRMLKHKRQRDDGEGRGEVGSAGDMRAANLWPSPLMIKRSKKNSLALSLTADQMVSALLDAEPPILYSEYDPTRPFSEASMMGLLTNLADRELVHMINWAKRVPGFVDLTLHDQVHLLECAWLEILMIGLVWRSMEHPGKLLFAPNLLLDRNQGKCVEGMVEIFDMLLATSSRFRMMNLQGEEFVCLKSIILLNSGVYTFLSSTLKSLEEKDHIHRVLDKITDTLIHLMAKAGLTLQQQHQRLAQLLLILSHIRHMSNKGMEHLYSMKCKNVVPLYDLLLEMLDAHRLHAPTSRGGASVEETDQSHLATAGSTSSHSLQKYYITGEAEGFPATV
# Summary of the method: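 MCF-7-2a cells stably carrying ERE(wtc)luc, kept one week in DMEM with L-glutamine, antibiotics and dextran/charcoal-treated BCS (50 mL/L). Seeded at about 2.2 × 10^5 cells/mL in six-well plates; compound added after 24 h and cells incubated 50 h. Lysed 20 min at room temperature, luciferase luminescence read for 10 s (RLU), normalized to Bradford protein. Line value taken at 1 μM.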
# [2] = system: Estrogen receptor alpha (Bos taurus); test: Relative binding affinity to Estrogen receptor alpha in calf uterine cytosol compared to [3H]E2.; conditions: Uterus
Compound,Relative activation [1] [%],relative binding affinity (RBA) [2]
CCN1CCN(CC)[C@@H](c2ccc(OC)cc2Cl)[C@H]1c1ccc(OC)cc1Cl,0,–
COc1ccc([C@H]2NCCN[C@H]2c2ccc(OC)cc2F)c(F)c1,4,–
Oc1ccc([C@H]2NCCN[C@H]2c2ccc(O)cc2Cl)c(Cl)c1,7,< 0.02
COc1ccc([C@H]2NCCN[C@H]2c2ccc(OC)cc2Cl)c(Cl)c1,1,–
COc1ccc([C@H]2NCCN[C@H]2c2ccc(OC)cc2)cc1,5,–
Oc1ccc([C@H]2NCCN[C@H]2c2ccc(O)cc2)cc1,-1,< 0.02
CCN1CCN(CC)[C@@H](c2ccc(O)cc2F)[C@H]1c1ccc(O)cc1F,4,0.03
CCN1CCN[C@H](c2ccc(OC)cc2F)[C@@H]1c1ccc(OC)cc1F,3,–
CCN1CCN(CC)[C@@H](c2ccc(OC)cc2F)[C@H]1c1ccc(OC)cc1F,7,–
CCN1CCN(CC)[C@@H](c2ccc(O)cc2Cl)[C@H]1c1ccc(O)cc1Cl,37,0.17
COc1cc(Cl)c([C@H]2NCCN[C@H]2c2c(Cl)cc(OC)cc2Cl)c(Cl)c1,5,–
COc1ccc([C@H]2NCCN[C@H]2c2c(Cl)cc(OC)cc2Cl)c(Cl)c1,3,–

# Now from value to compound:
Relative activation [1] [%],relative binding affinity (RBA) [2],Compound
74,0.42,CCN1CCN[C@H](c2ccc(O)cc2Cl)[C@@H]1c1ccc(O)cc1Cl
8,–,COc1ccc(Cl)c([C@H]2NCCN[C@H]2c2c(Cl)ccc(OC)c2Cl)c1Cl
4,–,CCN1CCN(CC)[C@@H](c2ccc(OC)cc2)[C@H]1c1ccc(OC)cc1
4,< 0.02,Oc1ccc([C@H]2NCCN[C@H]2c2ccc(O)cc2F)c(F)c1
73,0.05,Oc1cc(Cl)c([C@H]2NCCN[C@H]2c2c(Cl)cc(O)cc2Cl)c(Cl)c1
8,< 0.02,CCN1CCN(CC)[C@@H](c2ccc(O)cc2)[C@H]1c1ccc(O)cc1
34,0.06,CCN1CCN[C@H](c2ccc(O)cc2F)[C@@H]1c1ccc(O)cc1F
12,< 0.02,Oc1ccc(Cl)c([C@H]2NCCN[C@H]2c2c(Cl)ccc(O)c2Cl)c1Cl
20,< 0.02,Oc1ccc([C@H]2NCCN[C@H]2c2c(Cl)cc(O)cc2Cl)c(Cl)c1
4,–,CCN1CCN[C@H](c2ccc(OC)cc2Cl)[C@@H]1c1ccc(OC)cc1Cl
